The record followed here is ChEMBL document CHEMBL1124759, “Fluoronaphthyridines and quinolones as antibacterial agents. 2. Synthesis and structure-activity relationships of new 1-tert-butyl 7-substituted derivatives” (J Med Chem, 1990).

Data set [1] relates to Staphylococcus aureus. As to the kind of experiment: In vitro minimum inhibitory concentration (MIC) against Staphylococcus aureus Smith A 9537 at 37 degrees C for 18 hr. The data set is classed as functional. The essentials:
(§1)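 Two-fold serial broth dilution in nutrient broth. Inoculum adjusted to 10^6 cfu/mL. Compounds tested from 0.0005 to 250 µg/mL.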

Data set [2] concerns Klebsiella pneumoniae. Nature of the data set: In vitro minimum inhibitory concentration (MIC) against Klebsiella pneumoniae A 9664 at 37 degrees C for 18 h. Format: functional. The essentials: as §1
A further data set concerns Serratia marcescens. As to the kind of experiment: In vitro minimum inhibitory concentration (MIC) against Serratia marcescens A 20019 at 37 degrees C for 18 hr. Format: functional. The essentials:
as §1

For the next data set, the system named is Enterococcus faecium. Nature of the data set: In vitro minimum inhibitory concentration (MIC) against Enterococcus faecium A 24885 at 37 degrees C for 18 h. Format: functional. The essentials:
as §1

Data set [3] relates to Escherichia coli. Nature of the data set: In vitro minimum inhibitory concentration (MIC) against Escherichia coli A 15119 at 37 degrees C for 18 h. The data set is classed as functional. In outline: as §1
In data set [4] the test system is Pseudomonas aeruginosa. As to the kind of experiment: In vitro minimum inhibitory concentration (MIC) against Pseudomonas aeruginosa A 9843 at 37 degrees C for 18 h. The data set is classed as functional. The essentials: as §1
The next data set deals with Enterococcus faecalis. As to the kind of experiment: In vitro minimum inhibitory concentration (MIC) against Enterococcus faecalis A 9808 at 37 degrees C for 18 h. The data set is classed as functional. The essentials: as §1
The next data set relates to Morganella morganii. Nature of the data set: In vitro minimum inhibitory concentration (MIC) against Morganella morganii A 15153 at 37 degrees C for 18 h. The data set is classed as functional. In outline:
as §1

The subject of data set [5] is Enterobacter cloacae. Nature of the data set: In vitro minimum inhibitory concentration (MIC) against Enterobacter cloacae A 9656 at 37 degree C for 18 h. The data set is classed as functional. In outline: as §1
For data set [6], the system named is Klebsiella pneumoniae. As to the kind of experiment: In vitro minimum inhibitory concentration (MIC) against Klebsiella pneumoniae A 9664 at 37 degrees Celsius for 18 h. The data set is classed as functional. In outline: as §1
For data set [7], the system named is Staphylococcus aureus. As to the kind of experiment: Efficacy on systematic infections against Staphylococcus aureus A 9537 after oral administration in mice. Format: functional. The conditions noted are these: read-out: PD50. In outline:
(§2)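 Mice given compound orally after lethal systemic infection. Read-out is the oral dose protecting 50% of mice from death (PD50), reported in mg/kg.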

Data set [8] relates to Pseudomonas aeruginosa. Nature of the data set: Efficacy on systematic infections against Pseudomonas aeruginosa A 9843 after oral administration in mice. Format: functional. Conditions: read-out: PD50. The essentials:
as §2

Data set [9] relates to Klebsiella pneumoniae. As to the kind of experiment: Efficacy on systematic infections against Klebsiella pneumoniae A 9664 after oral administration in mice. The data set is classed as functional. Conditions: read-out: PD50. In outline:
as §2

Data set [10] relates to Pseudomonas aeruginosa. As to the kind of experiment: In vitro minimum inhibitory concentration (MIC) against Pseudomonas aeruginosa A 9843 at 37 degree C for 18 h. The data set is classed as functional. In outline: as §1
For data set [11], the system named is Escherichia coli. Nature of the data set: Efficacy on systematic infections against Escherichia coli A 15119 after oral administration in mice. The data set is classed as functional. Conditions: read-out: PD50. In outline: as §2
Data set [12] has as its system Enterobacter cloacae. As to the kind of experiment: (§3) In vitro minimum inhibitory concentration (MIC) against Enterobacter cloacae A 9656 at 37 degrees C for 18 h. The data set is classed as functional.
Data set [13] in a line: (§4) Tested for aqueous solubility. Format: physicochemical. Conditions: aqueous medium; read-out: S. In outline: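 An excess of solid was shaken overnight in water for injection at isoelectric pH. The mixture was filtered, and the filtrate was diluted and quantified by HPLC with UV detection.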
In data set [14] the test system is Klebsiella pneumoniae. Nature of the data set: In vitro minimum inhibitory concentration (MIC) […] A 9664 at 37 degrees Celsius for 18 h. The data set is classed as functional. In outline:
as §1

Data set [15] is filed under the species Canis familiaris. Conditions: dog, in vivo, po, 25 mg/kg.
The test system of data set [16] is Mus musculus. Nature of the data set: Dose to protect 50% of mice from lethal infection after peroral administration. The conditions noted are these: po. The data set is classed as functional. The essentials: as §2
The next data set is described as follows: in vivo. The conditions noted are these: dog, urine, po, 25 mg/kg.
Data set [17] is described as follows: as §4. The conditions noted are these: aqueous medium.
The subject of data set [18] is Mus musculus. Nature of the data set: Dose to protect 50% of mice from lethal infection after intravenous administration. The data set is classed as functional.
Data set [19] has as its system Canis familiaris. Nature of the data set: in vivo. Conditions: dog, po, 25 mg/kg.
In data set [20] the test system is Klebsiella pneumoniae. Nature of the data set: In vitro minimum inhibitory concentration (MIC) against Klebsiella pneumoniae A 9664 at 37 degrees C for 18 h. The data set is classed as functional. The essentials:
as §1

Data set [21] has as its system Canis familiaris. As to the kind of experiment: in vivo. The conditions noted are these: dog, po, 25 mg/kg. This is another data set of the same source.
Data set [22] relates to Escherichia coli. As to the kind of experiment: In vitro minimum inhibitory concentration (MIC) against Escherichia coli A 15119 at 37 degrees Celsius for 18 h. Format: functional. The essentials:
as §1

Data set [23] relates to Enterobacter cloacae. The description is as §3. Format: functional. The essentials: as §1
The source holds these as a separate data set.

Data set [24] concerns Enterobacter cloacae. Nature of the data set: In vitro minimum inhibitory concentration (MIC) against Enterobacter cloacae A 9656 at 37 degrees Celsius for 18 h. The data set is classed as functional. The essentials: as §1

Values after ≈ are worked out from the molar mass of the structure shown.

In the case of `CC1CN(c2nc3c(cc2F)c(=O)c(C(=O)O)cn3C(C)(C)C)CCN1` (stereo not given), the MIC (usually the least concentration at which growth counts as inhibited) is 0.13 µg/mL (≈ 0.359 µM) with Staphylococcus aureus [1]; 2 µg/mL (≈ 5.52 µM) against Klebsiella pneumoniae [2]; 4 µg/mL (≈ 11 µM) in the data set on Serratia marcescens; 2 µg/mL (≈ 5.52 µM) against Enterococcus faecium; 0.5 µg/mL (≈ 1.38 µM) with Escherichia coli [3]; 8 µg/mL (≈ 22.1 µM) with Pseudomonas aeruginosa [4]. Besides, the MIC against Enterococcus faecalis is 0.5 µg/mL (≈ 1.38 µM); in the data set with Morganella morganii it was 4 µg/mL (≈ 11 µM); in the data set with Enterobacter cloacae [5], 1 µg/mL (≈ 2.76 µM).
For `CS(=O)(=O)O.C[C@H]1CN(c2nc3c(cc2F)c(=O)c(C(=O)O)cn3C(C)(C)C)C[C@@H]1N`, the minimal inhibitory concentration (MIC) in the data set on Klebsiella pneumoniae [6] was determined as 0.06 µg/mL; in the data set on Staphylococcus aureus [1] it was 0.008 µg/mL; with Serratia marcescens, 0.13 µg/mL; against Enterococcus faecium, 0.5 µg/mL; in the data set with Escherichia coli [3], 0.015 µg/mL; with Pseudomonas aeruginosa [10], 0.25 µg/mL. The MIC against Enterococcus faecalis is 0.06 µg/mL; against Enterobacter cloacae [12] it was 0.015 µg/mL; in the data set with Morganella morganii it was 0.13 µg/mL. In addition, the ED50 with Staphylococcus aureus [7] was determined as 1.6 mg/kg; in the data set on Pseudomonas aeruginosa [8], 6.3 mg/kg; in the data set with Klebsiella pneumoniae [9], 6.3 mg/kg; in the data set on Escherichia coli [11], 2.4 mg/kg.
In the case of `CC(C)(C)n1cc(C(=O)O)c(=O)c2cc(F)c(N3C[C@H]4C[C@@H]3CN4)cc21.CS(=O)(=O)O`, the solubility in [13] stood at 230 µg/mL. The MIC was determined as 0.5 µg/mL against Staphylococcus aureus [1]; 0.25 µg/mL against Serratia marcescens; 4 µg/mL against Enterococcus faecium; 0.5 µg/mL in the data set on Escherichia coli [3]; 0.13 µg/mL in the data set on Klebsiella pneumoniae [14]; 0.5 µg/mL in the data set with Pseudomonas aeruginosa [10]. Further, the minimum inhibitory concentration (MIC) turned out to be 2 µg/mL against Enterococcus faecalis, 0.25 µg/mL with Enterobacter cloacae [12] and 2 µg/mL in the data set with Morganella morganii.
For the molecule `CC(C)(C)n1cc(C(=O)O)c(=O)c2cc(F)c(N3C[C@H]4C[C@@H]3CN4)nc21`, the AUC (in general, the area under the concentration-time curve, a measure of exposure) in the data set listed under Canis familiaris [15] worked out at 55000 ng·h/mL. Further, the MIC against Staphylococcus aureus [1] amounted to 0.06 µg/mL (≈ 0.166 µM); with Serratia marcescens, 0.06 µg/mL (≈ 0.166 µM); in the data set with Enterococcus faecium, 1 µg/mL (≈ 2.77 µM); with Escherichia coli [3], 0.06 µg/mL (≈ 0.166 µM); against Klebsiella pneumoniae [20] it was 0.06 µg/mL (≈ 0.166 µM); in the data set with Pseudomonas aeruginosa [10], 0.25 µg/mL (≈ 0.694 µM). The MIC in the data set on Enterococcus faecalis was 0.13 µg/mL (≈ 0.361 µM); against Enterobacter cloacae [12] it was 0.06 µg/mL (≈ 0.166 µM); in the data set on Morganella morganii, 0.25 µg/mL (≈ 0.694 µM). Moreover, the results for the LD50 in the data set on Mus musculus [16] and with Mus musculus [18] were 5000 mg/kg and 303 mg/kg, respectively. For the same molecule, the ED50 amounted to 1.6 mg/kg in the data set with Staphylococcus aureus [7], 4.7 mg/kg in the data set with Pseudomonas aeruginosa [8], 4.9 mg/kg in the data set with Klebsiella pneumoniae [9] and 1.8 mg/kg in the data set with Escherichia coli [11]. The molecule further showed a dose excreted in the data set “in vivo” of 20%. In data set [17], this molecule registered a solubility of 80 µg/mL (≈ 222 µM). In addition, the half-life (usually the time in which the quantity being followed falls by half) in the data set on Canis familiaris [19] is 4.5 h. The highest level with Canis familiaris [21] (Cmax) was 5600 ng/mL.
For the molecule `CC1CN(c2cc3c(cc2F)c(=O)c(C(=O)O)cn3C(C)(C)C)CC(C)N1` (stereo not given), the MIC with Staphylococcus aureus [1] worked out at 0.25 µg/mL (≈ 0.666 µM); against Klebsiella pneumoniae [2], 0.5 µg/mL (≈ 1.33 µM); against Escherichia coli [22], 0.13 µg/mL (≈ 0.346 µM); with Serratia marcescens it was 2 µg/mL (≈ 5.33 µM); in the data set on Enterococcus faecium, 8 µg/mL (≈ 21.3 µM); in the data set on Pseudomonas aeruginosa [4], 4 µg/mL (≈ 10.7 µM). In addition, the values for the MIC in the data set with Enterococcus faecalis, against Morganella morganii and in the data set on Enterobacter cloacae [23] were 2 µg/mL (≈ 5.33 µM), 1 µg/mL (≈ 2.66 µM) and 0.13 µg/mL (≈ 0.346 µM), respectively.
Regarding `CCNC1CCN(c2nc3c(cc2F)c(=O)c(C(=O)O)cn3C(C)(C)C)C1` (stereo not given), the MIC was 0.06 µg/mL (≈ 0.159 µM) in the data set on Staphylococcus aureus [1]; 0.06 µg/mL (≈ 0.159 µM) with Klebsiella pneumoniae [2]; 1 µg/mL (≈ 2.66 µM) in the data set with Serratia marcescens; 4 µg/mL (≈ 10.6 µM) against Enterococcus faecium; 0.06 µg/mL (≈ 0.159 µM) with Escherichia coli [3]; 0.25 µg/mL (≈ 0.664 µM) in the data set with Enterobacter cloacae [24]. Also, the MIC against Pseudomonas aeruginosa [10] was determined as 4 µg/mL (≈ 10.6 µM); against Enterococcus faecalis, 0.13 µg/mL (≈ 0.345 µM); in the data set on Morganella morganii, 1 µg/mL (≈ 2.66 µM).
